Our source for the CC50 and Selectivity index values is ChEMBL document CHEMBL1146340, “Synthesis of the 5-phosphono-pent-2-en-1-yl nucleosides: a new class of antiviral acyclic nucleoside phosphonates” (Bioorg Med Chem, 2007).

Some results are limits rather than exact numbers.

Series [1] can be described thus: Cytotoxicity against human MRC5 cells by neutral red uptake assay. The class given is cell-based. The essentials: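 MRC-5 human lung fibroblasts seeded at 2.5 x 10^4 cells/well and incubated 24 h. Medium then replaced with MEM plus 2% FBS. Drug diluted serially 5-fold from 100 μM to 0.03 μM and exposed for 7 days. Cells stained with neutral red for 1 h, dye solubilized in 1% acetic acid/50% ethanol, OD read at 540 nm. CC50 (50% viability reduction) calculated; mean ± SD of 3 experiments.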

Series [2] is described as follows: Specificity index, Ratio of CC50 for MCR5 cells to EC50 for HSV1. In kind it is functional. The method, boiled down: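 Ratio of CC50 to EC50, both measured in MRC-5 human lung fibroblasts. […] CC50: neutral red uptake after 7 days, 5-fold dilutions from 100 μM to 0.03 μM, OD 540 nm; mean of 3 experiments.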

Take `Cc1cn(C/C=C\CCP(=O)(O)O)c(=O)[nH]c1=O`: in series [1], the CC50 (as a rule, the concentration giving 50% cytotoxicity) was more than 100 µM.
The compound `O=c1nc(O)ccn1C/C=C\CCP(=O)(O)O` came in with a CC50 in series [1] of more than 100 µM.
Regarding `CCCCCCCCCCCCCCCCOCCCOP(=O)(O)CC/C=C\Cn1ccc(N)nc1=O`, the Selectivity index in series [2] was found to be 2.38. The compound also displayed a cytotoxic concentration (CC50) in series [1] of 11.2 µM.
`Nc1ncnc2c1ncn2C/C=C\CCP(=O)(O)O` returned a CC50 in series [1] of more than 100 µM.
For `CCCCCCCCCCCCCCCCOCCCOP(=O)(O)CC/C=C\Cn1cnc2c(=O)nc(N)[nH]c21`, the Selectivity index in series [2] is recorded as 2.1. This compound also showed a CC50 in series [1] of 12.2 µM.
As to `Nc1nc(=O)c2ncn(C/C=C\CCP(=O)(O)O)c2[nH]1`, the CC50 in series [1] is more than 100 µM.
Turning to `CCCCCCCCCCCCCCCCOCCCOP(=O)(O)CC/C=C\Cn1cnc2c(N)ncnc21`, the Selectivity index in series [2] came out at 0.96. Also, in series [1], the CC50 was determined as 17.3 µM.
The compound `Nc1ccn(C/C=C\CCP(=O)(O)O)c(=O)n1` gave a CC50 in series [1] of more than 100 µM.
In turn, `CCCCCCCCCCCCCCCCOCCCOP(=O)(O)CC/C=C\Cn1ccc(=O)[nH]c1=O` had a 50% cytotoxic concentration (CC50) in series [1] of 51 µM.
`CCCCCCCCCCCCCCCCOCCCOP(=O)(O)CC/C=C\Cn1cc(C)c(=O)[nH]c1=O`: in series [2], the Selectivity index stood at 8.22. For the same compound, in series [1], the midpoint of cytotoxicity, the CC50, lay at 7.4 µM.
